Laboratory results as given in ChEMBL document CHEMBL4020832, “Development of (6 R)-2-Nitro-6-[4-(trifluoromethoxy)phenoxy]-6,7-dihydro-5 H-imidazo[2,1- b][1,3]oxazine (DNDI-8219): A New Lead for Visceral Leishmaniasis” (J Med Chem, 2018).

Columns and labels:
Liver [1] = experiment: Metabolic stability in CD-1 mouse liver microsomes assessed as parent compound remaining at 1 uM after 1 hr; format: ADME, microsome
[2] = AUClast in golden Syrian hamster at 50 mg/kg, po after 24 to 48 hrs by LC-MS/MS analysis; format: ADME, organism-based, Mesocricetus auratus; settings: in vivo
In short: (§1)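 Fasted female golden Syrian hamsters. IV dose was 2 mg/kg as a solution in 20% NMP and 40% PEG-400 in citrate buffer (pH 3). Oral dosing at 40–50 mg/kg used PEG-400 as vehicle. Plasma was quantified by LC–MS/MS. AUClast was taken to the last time point (24 or 48 h).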

[3] = Cmax in golden Syrian hamster at 50 mg/kg, po by LC-MS/MS analysis; format: ADME, organism-based, Mesocricetus auratus; design: dose 50 mg/kg, route oral; settings: in vivo; in short: as §1
[4] = Initial concentration in golden Syrian hamster at 2 mg/kg, iv by LC-MS/MS analysis; format: ADME, organism-based, Mesocricetus auratus; settings: in vivo
In short: (§2)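 Fasted female golden Syrian hamsters given 2 mg/kg iv as a solution in 20% NMP and 40% PEG-400 in citrate buffer pH 3. Plasma concentrations determined by LC–MS/MS to derive PK parameters.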

Liver [5] = experiment: Metabolic stability in human liver microsomes assessed as parent compound remaining at 1 uM after 1 hr; format: ADME, microsome
[6] = Half life in golden Syrian hamster at 50 mg/kg, po by LC-MS/MS analysis; format: ADME, organism-based, Mesocricetus auratus; settings: in vivo
[7] = Tmax in golden Syrian hamster at 50 mg/kg, po by LC-MS/MS analysis; format: ADME, organism-based, Mesocricetus auratus; settings: in vivo
[8] = Half life in golden Syrian hamster at 2 mg/kg, iv by LC-MS/MS analysis; format: ADME, organism-based, Mesocricetus auratus; settings: in vivo; in short: as §1
Syrian golden hamster [9] = experiment: Oral bioavailability in golden Syrian hamster at 50 mg/kg by LC-MS/MS analysis; format: ADME, organism-based, Mesocricetus auratus; settings: in vivo
[10] = Metabolic stability in hamster liver microsomes assessed as parent compound remaining at 1 uM after 1 hr; format: ADME, microsome; settings: read-out: Stability
[11] = Volume of distribution at steady state in golden Syrian hamster at 2 mg/kg, iv by LC-MS/MS analysis; format: ADME, organism-based, Mesocricetus auratus; settings: in vivo, read-out: Vdss; in short: as §2
[12] = AUClast in golden Syrian hamster at 2 mg/kg, iv after 24 to 48 hrs by LC-MS/MS analysis; format: ADME, organism-based, Mesocricetus auratus; settings: in vivo; in short: as §1
[13] = Clearance in golden Syrian hamster at 2 mg/kg, iv by LC-MS/MS analysis; format: ADME, organism-based, Mesocricetus auratus; settings: in vivo
Rattus norvegicus [14] = experiment: (§3) Tmax in Sprague-Dawley rat at 40 mg/kg, po by LC-MS/MS analysis; format: ADME, organism-based; settings: in vivo
In short: (§4)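 Fasted male Sprague-Dawley rats dosed orally at 40–50 mg/kg as a suspension in 0.08% Tween 80/0.5% CMC in water. iv reference was 1 mg/kg in 20% NMP/40% PEG-400 in citrate buffer pH 3. Plasma analysed by LC–MS/MS. F from dose-normalized AUClast.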

[15] = Half life in Sprague-Dawley rat at 1 mg/kg, iv by LC-MS/MS analysis; format: ADME, organism-based; settings: in vivo
In short: (§5)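 Fasted male Sprague-Dawley rats. IV dose was 1 mg/kg as a solution in 20% NMP and 40% PEG-400 in citrate buffer (pH 3). Oral dose was 40–50 mg/kg as a suspension in 0.08% Tween 80 and 0.5% CMC in water. Plasma was analysed by LC–MS/MS. AUClast was taken to the last time point (24 or 48 h).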

[16] = Cmax in golden Syrian hamster at 40 mg/kg, po by LC-MS/MS analysis; format: ADME, organism-based, Mesocricetus auratus; design: dose 40 mg/kg, route oral; settings: in vivo; in short: as §1
[17] = Half life in Swiss albino mouse at 40 mg/kg, po by LC-MS/MS analysis; format: ADME, organism-based; settings: in vivo
[18] = Half life in golden Syrian hamster at 40 mg/kg, po by LC-MS/MS analysis; format: ADME, organism-based, Mesocricetus auratus; settings: in vivo
[19] = AUClast in golden Syrian hamster at 40 mg/kg, po after 24 to 48 hrs by LC-MS/MS analysis; format: ADME, organism-based, Mesocricetus auratus; settings: in vivo; in short: as §1
Mus musculus [20] = experiment: (§6) Cmax in Swiss albino mouse at 40 mg/kg, po by LC-MS/MS analysis; format: ADME, organism-based; design: dose 40 mg/kg, route oral; settings: in vivo
Rattus norvegicus [21] = experiment: (§7) Cmax in Sprague-Dawley rat at 40 mg/kg, po by LC-MS/MS analysis; format: ADME, organism-based; design: dose 40 mg/kg, route oral; settings: in vivo; in short: as §5
[22] = Apparent permeability from apical to basolateral side in MDCK cells harboring MDR1 at 2 uM after 150 mins by LC-MS/MS analysis; format: ADME, cell-based, Canis lupus familiaris; settings: dog
In short: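 MDCK-MDR1 monolayers were seeded at 2 × 10^5 cells/cm2 and grown to confluence over 4–7 days. Compound at 2 μM in 0.4% DMSO/HBSS was applied apically or basolaterally. Plates were incubated 150 min at 37 °C, 5% CO2, in triplicate. Quantitation was by LC–MS/MS analyte/internal-standard peak-area ratio.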

[23] = AUClast in Sprague-Dawley rat at 1 mg/kg, iv after 24 to 48 hrs by LC-MS/MS analysis; format: ADME, organism-based; settings: in vivo; in short: as §5
[24] = Volume of distribution at steady state in Sprague-Dawley rat at 1 mg/kg, iv by LC-MS/MS analysis; format: ADME, organism-based; settings: in vivo, read-out: Vdss
In short: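 Fasted male Sprague-Dawley rats received 1 mg/kg iv as a solution in 20% NMP/40% PEG-400 in citrate buffer pH 3. Plasma concentrations by LC–MS/MS used for PK parameter estimation.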

Mus musculus [25] = experiment: (§8) AUClast in Swiss albino mouse at 40 mg/kg, po after 24 to 48 hrs by LC-MS/MS analysis; format: ADME, organism-based; settings: in vivo
[26] = Initial concentration in Sprague-Dawley rat at 1 mg/kg, iv by LC-MS/MS analysis; format: ADME, organism-based; settings: in vivo
In short: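 Male Sprague-Dawley rats, fasted, dosed iv at 1 mg/kg as a solution in 20% NMP/40% PEG-400 in citrate buffer (pH 3). Plasma was analysed by LC–MS/MS and C0 was derived with WinNonlin-type PK analysis.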

[27] = Tmax in golden Syrian hamster at 40 mg/kg, po by LC-MS/MS analysis; format: ADME, organism-based, Mesocricetus auratus; settings: in vivo
[28] = Octanol/phosphate buffer solution distribution coefficient, log D of the compound at pH 7.4 by LC-MS/MS method; format: physicochemical; settings: octanol/water
In short: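 Shake-flask partition between octanol and 100 mM phosphate buffer pH 7.4 at room temperature, final matrix 1% DMSO. Phases quantified by LC–MS/MS.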

Rattus norvegicus [29] = experiment: (§9) Oral bioavailability in Sprague-Dawley rat at 40 mg/kg by LC-MS/MS analysis; format: ADME, organism-based; settings: in vivo; in short: as §4
Mus musculus [30] = experiment: (§10) Tmax in Swiss albino mouse at 40 mg/kg, po by LC-MS/MS analysis; format: ADME, organism-based; settings: in vivo
[31] = Clearance in Sprague-Dawley rat at 1 mg/kg, iv by LC-MS/MS analysis; format: ADME, organism-based; settings: in vivo; in short: as §5
Syrian golden hamster [32] = experiment: Oral bioavailability in golden Syrian hamster at 40 mg/kg by LC-MS/MS analysis; format: ADME, organism-based, Mesocricetus auratus; settings: in vivo
[33] = as §3; format: ADME, organism-based; settings: Sprague-Dawley, in vivo; in short: as §4
[34] = as §6; format: ADME, organism-based; design: dose 40 mg/kg, route oral; settings: Swiss albino, in vivo
[35] = as §7; format: ADME, organism-based; design: dose 40 mg/kg, route oral; settings: Sprague-Dawley, in vivo; in short: as §5
[36] = as §8; format: ADME, organism-based; settings: Swiss albino, in vivo
[37] = Half life in Sprague-Dawley rat at 40 mg/kg, po by LC-MS/MS analysis; format: ADME, organism-based; settings: in vivo; in short: as §5
[38] = AUClast in Sprague-Dawley rat at 40 mg/kg, po after 24 to 48 hrs by LC-MS/MS analysis; format: ADME, organism-based; settings: in vivo
[39] = as §9; format: ADME, organism-based; settings: Sprague-Dawley, in vivo; in short: as §4
[40] = as §10; format: ADME, organism-based; settings: Swiss albino, in vivo

| Structure (SMILES) | Stability (Liver [1]) | AUC(0-t) [2] | Cmax [3] | C0 [4] | Stability (Liver [5]) | half-life [6] | Tmax [7] | half-life [8] | remaining at 1 h, 1 µM [10] | Vd [11] | AUC(0-t) [12] | half-life [15] | half-life [17] | AUC(0-t) [23] | Vd [24] | C0 [26] | clearance [31] | also measured |
| --- | --- | --- | --- | --- | --- | --- | --- | --- | --- | --- | --- | --- | --- | --- | --- | --- | --- | --- |
| O=[N+]([O-])c1cn2c(n1)OC[C@H](OCc1ccc(-c3ccc(F)cc3F)nc1)C2 | 67% | 3.4 µg·h/mL | 1100 ng/mL | 520 ng/mL | 58% | 17 h | 1.7 h | 1.4 h | 10% | 5.4 L/kg | 0.71 µg·h/mL | – | – | – | – | – | – | F (Syrian golden hamster [9]): 21%; clearance [13]: 59 mL/min/kg |
| O=[N+]([O-])c1cn2c(n1)OC[C@H](Oc1ccc(OC(F)(F)F)cc1)C2 | – | – | – | 660 ng/mL | – | – | – | 1.4 h | 19% | 6.5 L/kg | 0.42 µg·h/mL | 3 h | 7.8 h | 1.51 µg·h/mL | 2.7 L/kg | 540 ng/mL | 11 mL/min/kg | Tmax (Rattus norvegicus [14]): 6.7 h; Cmax [16]: 2100 ng/mL; half-life [18]: 2.2 h; AUC(0-t) [19]: 11.2 µg·h/mL; Cmax (Mus musculus [20]): 21000 ng/mL; Cmax (Rattus norvegicus [21]): 5200 ng/mL; Papp [22]: 32.4 ×10⁻⁶ cm/s; AUClast (Mus musculus [25]): 272 µg·h/mL; Tmax [27]: 3.3 h; logD [28]: 2.59; F (Rattus norvegicus [29]): 100%; Tmax (Mus musculus [30]): 5.3 h; F (Syrian golden hamster [32]): 100% |
| O=[N+]([O-])c1cn2c(n1)OC[C@H](Oc1ccc(C(F)(F)F)cn1)C2 | 92% | 71 µg·h/mL | 12000 ng/mL | – | 90% | 3.1 h | 3.3 h | – | 48% | – | – | 2.7 h | 30 h | 2.47 µg·h/mL | 1.5 L/kg | 840 ng/mL | 6.1 mL/min/kg | Tmax [33]: 2.7 h; Cmax [34]: 96000 ng/mL; Cmax [35]: 18000 ng/mL; AUC(0-t) [36]: 1780 µg·h/mL; half-life [37]: 3.5 h; AUC(0-t) [38]: 164 µg·h/mL; bioavailability [39]: 100%; Tmax [40]: 3.1 h |
